Data from ChEMBL document CHEMBL1125042, “Hypolipidemic activity of rifamycin derivatives” (J Med Chem, 1990).
In brackets after ≈: the same amount, converted by molar mass.

How the values were obtained:
Staphylococcus aureus = test: Antibacterial activity against Staphylococcus aureus 10B; format: functional
Method in brief: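 Agar dilution on DST agar with 2-fold drug dilutions. Inoculum of 10⁴ viable S. aureus 10B was taken from liquid-nitrogen stock, thawed 30 min and not subcultured. It was applied by multipoint replicator and incubated overnight at 37 °C. MIC is the lowest concentration inhibiting growth relative to control cultures.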

Rattus norvegicus [1] = test: Hypolipidemic activity was determined in male rats, and high-density lipoprotein level was determined at 20 mg/kg; format: functional
Method in brief: (§1)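 Male Wistar rats (200–230 g), eight per group, were dosed orally in PEG 400 at 8 a.m. for 4 days, plus a second dose at 4 p.m. on day 4. Rats were fasted 16 h and killed 16 h after the last dose. Sera from pairs of rats were pooled. LDL (up to 1.040 g/cm³) was separated by ultracentrifugation and the HDL infranatant taken. Cholesterol was measured enzymatically. Results are % versus vehicle control, mean ± SEM of four pools, Student's t test.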

Rattus norvegicus [2] = test: Hypolipidemic activity was determined in male rats, and low-density lipoprotein level was determined at 20 mg/kg; format: functional; method in brief: as §1
Rattus norvegicus [3] = test: Tested for hypolipidemic activity in male rats, cholesterol was determined in serum at 20 mg/kg; format: functional
Method in brief: (§2)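 Groups of eight male Wistar rats (200–230 g) dosed orally in PEG 400, either daily for 7 days (killed 24 h after the last dose) or for 4 days with a second dose on day 4 (killed 16 h later). Fasted 16 h. Paired sera pooled, lipoproteins separated by ultracentrifugation (1.006 and 1.040 g/cm³), HDL taken as the infranatant. Cholesterol measured enzymatically; % vs vehicle, mean ± SEM of four pools.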

Rattus norvegicus [4] = test: Hypolipidemic activity was determined by measuring the % serum LDL in normal rat at a dose of 30 mg/kg; format: functional, organism-based; design: dose 30 mg/kg
Method in brief: (§3)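 Normal male Wistar rats (200–230 g), eight per group, were dosed orally in PEG 400 once daily for 7 days. They were fasted 16 h and killed 24 h after the last dose. Serum from pairs was pooled and LDL/HDL fractions were ultracentrifuged. Cholesterol and triglycerides were measured enzymatically. Results are % versus vehicle control, mean ± SEM of four pools, Student's t test.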

Rattus norvegicus [5] = test: Hypolipidemic activity was determined by measuring the % serum cholesterol in normal rat at a dose of 10 mg/kg; format: functional, organism-based; design: dose 10 mg/kg; method in brief: as §3
Rattus norvegicus [6] = test: Hypolipidemic activity was determined by measuring the % serum LDL in normal rat at a dose of 3 mg/kg; format: functional, organism-based; design: dose 3 mg/kg; method in brief: as §3
Rattus norvegicus [7] = test: Hypolipidemic activity was determined by measuring the % serum cholesterol in normal rat at a dose of 3 mg/kg; format: functional, organism-based; design: dose 3 mg/kg; method in brief: as §3
Rattus norvegicus [8] = test: Hypolipidemic activity was determined by measuring the % serum triglycerides in hypercholesterolemic RICO rat at a dose of 10 mg/kg; format: functional, organism-based; design: dose 10 mg/kg
Method in brief: (§4)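 Genetically hypercholesterolemic RICO rats (Tif:RAI,f,SPF) were dosed orally for 7 days. Sera were collected after a 16 h fast and pooled in pairs. LDL (1.006–1.040 g/cm³) and HDL infranatant were separated by ultracentrifugation. Cholesterol and triglycerides were measured enzymatically. Results are % change versus vehicle control, mean ± SEM of four pools.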

Rattus norvegicus [9] = test: Hypolipidemic activity was determined by measuring the % serum HDL in normal rat at a dose of 30 mg/kg; format: functional, organism-based; design: dose 30 mg/kg; method in brief: as §3
Rattus norvegicus [10] = test: Hypolipidemic activity was determined by measuring the % serum cholesterol in normal rat at a dose of 30 mg/kg; format: functional, organism-based; design: dose 30 mg/kg; method in brief: as §3
Rattus norvegicus [11] = test: Hypolipidemic activity was determined by measuring the % serum HDL in normal rat at a dose of 10 mg/kg; format: functional, organism-based; design: dose 10 mg/kg; method in brief: as §3
Rattus norvegicus [12] = test: Hypolipidemic activity was determined in male rats, and high-density lipoprotein level was determined at 10 mg/kg; format: functional; method in brief: as §1
Rattus norvegicus [13] = test: Hypolipidemic activity was determined by measuring the % serum cholesterol in hypercholesterolemic RICO rat at a dose of 30 mg/kg; format: functional, organism-based; design: dose 30 mg/kg; method in brief: as §4
Rattus norvegicus [14] = test: Hypolipidemic activity was determined by measuring the % serum triglycerides in normal rat at a dose of 3 mg/kg; format: functional, organism-based; design: dose 3 mg/kg; method in brief: as §3
Rattus norvegicus [15] = test: Hypolipidemic activity was determined by measuring the % serum triglycerides in hypercholesterolemic RICO rat at a dose of 30 mg/kg; format: functional, organism-based; design: dose 30 mg/kg; method in brief: as §4
Rattus norvegicus [16] = test: Hypolipidemic activity was determined by measuring the % serum HDL in hypercholesterolemic RICO rat at a dose of 10 mg/kg; format: functional, organism-based; design: dose 10 mg/kg; method in brief: as §4
Rattus norvegicus [17] = test: Hypolipidemic activity was determined by measuring the % serum LDL in normal rat at a dose of 10 mg/kg; format: functional, organism-based; design: dose 10 mg/kg; method in brief: as §3
Rattus norvegicus [18] = test: Hypolipidemic activity was determined by measuring the % serum LDL-cholesterol in hypercholesterolemic RICO rat at a dose of 30 mg/kg; format: functional, organism-based; design: dose 30 mg/kg; method in brief: as §4
Rattus norvegicus [19] = test: Hypolipidemic activity was determined by measuring the % serum HDL in hypercholesterolemic RICO rat at a dose of 30 mg/kg; format: functional, organism-based; design: dose 30 mg/kg; method in brief: as §4
Rattus norvegicus [20] = test: Hypolipidemic activity was determined by measuring the % serum LDL in normal rat at a dose of 1 mg/kg; format: functional, organism-based; design: dose 1 mg/kg; method in brief: as §3
Rattus norvegicus [21] = test: Hypolipidemic activity was determined by measuring the % serum triglycerides in normal rat at a dose of 30 mg/kg; format: functional, organism-based; design: dose 30 mg/kg; method in brief: as §3
Rattus norvegicus [22] = test: Hypolipidemic activity was determined by measuring the % serum HDL in hypercholesterolemic RICO rat at a dose of 3 mg/kg; format: functional, organism-based; design: dose 3 mg/kg; method in brief: as §4
Rattus norvegicus [23] = test: Hypolipidemic activity was determined by measuring the % serum triglycerides in normal rat at a dose of 1 mg/kg; format: functional, organism-based; design: dose 1 mg/kg; method in brief: as §3
[24] = Inhibitory activity against RNA polymerase was determined; design: species or system Escherichia coli
Method in brief: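 E. coli DNA-dependent RNA polymerase inhibition measured in vitro on ether-extracted, permeabilized E. coli cells.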

Rattus norvegicus [25] = test: Hypolipidemic activity was determined by measuring the % serum cholesterol in hypercholesterolemic RICO rat at a dose of 10 mg/kg; format: functional, organism-based; design: dose 10 mg/kg; method in brief: as §4
Rattus norvegicus [26] = test: Hypolipidemic activity was determined by measuring the % serum HDL in normal rat at a dose of 1 mg/kg; format: functional, organism-based; design: dose 1 mg/kg; method in brief: as §3
Rattus norvegicus [27] = test: Hypolipidemic activity was determined by measuring the % serum LDL-cholesterol in hypercholesterolemic RICO rat at a dose of 10 mg/kg; format: functional, organism-based; design: dose 10 mg/kg; method in brief: as §4
Rattus norvegicus [28] = test: Hypolipidemic activity was determined by measuring the % serum LDL-cholesterol in hypercholesterolemic RICO rat at a dose of 3 mg/kg; format: functional, organism-based; design: dose 3 mg/kg; method in brief: as §4
Rattus norvegicus [29] = test: Hypolipidemic activity was determined by measuring the % serum cholesterol in hypercholesterolemic RICO rat at a dose of 3 mg/kg; format: functional, organism-based; design: dose 3 mg/kg; method in brief: as §4
Rattus norvegicus [30] = test: Hypolipidemic activity was determined by measuring the % serum HDL in normal rat at a dose of 3 mg/kg; format: functional, organism-based; design: dose 3 mg/kg; method in brief: as §3
Rattus norvegicus [31] = test: Tested for hypolipidemic activity in male rats, cholesterol was determined in serum at 10 mg/kg; format: functional; method in brief: as §2
Rattus norvegicus [32] = test: Hypolipidemic activity was determined by measuring the % serum cholesterol in normal rat at a dose of 1 mg/kg; format: functional, organism-based; design: dose 1 mg/kg; method in brief: as §3
Rattus norvegicus [33] = test: Hypolipidemic activity was determined by measuring the % serum triglycerides in hypercholesterolemic RICO rat at a dose of 3 mg/kg; format: functional, organism-based; design: dose 3 mg/kg; method in brief: as §4
Rattus norvegicus [34] = test: Hypolipidemic activity was determined by measuring the % serum triglycerides in normal rat at a dose of 10 mg/kg; format: functional, organism-based; design: dose 10 mg/kg; method in brief: as §3
Rattus norvegicus [35] = test: Hypolipidemic activity was determined in male rats, and low-density lipoprotein level was determined at 10 mg/kg; format: functional; method in brief: as §1

Compound: COC1/C=C/OC2(C)Oc3c(C)c(O)c4c(O)c(c(N5CCC(C(C)(C)C)CC5)c(O)c4c3C2=O)NC(=O)/C(C)=C\C=C\C(C)C(O)C(C)C(O)C(C)C(OC(C)=O)C1C (centres undefined)
- MIC (Staphylococcus aureus): < 0.1 µg/mL
- Activity (Rattus norvegicus [1]): -48%
- Activity (Rattus norvegicus [2]): -52%
- Activity (Rattus norvegicus [3]): -51%

Compound: COC1/C=C/OC2(C)Oc3c(C)c(O)c4c(O)c(c(N5CCN(Cc6c(C)cc(C)cc6C)CC5)c(O)c4c3C2=O)NC(=O)/C(C)=C\C=C\C(C)C(O)C(C)C(O)C(C)C(OC(C)=O)C1C (centres undefined)
- MIC (Staphylococcus aureus): 0.01 µg/mL (≈ 0.0109 µM)
- Serum LDL-cholesterol (Rattus norvegicus [4]): -64%
- Serum cholesterol (Rattus norvegicus [5]): -42%
- Serum LDL-cholesterol (Rattus norvegicus [6]): -28%
- Serum cholesterol (Rattus norvegicus [7]): -11%
- Serum triglyceride (Rattus norvegicus [8]): -17%
- Serum HDL-cholesterol (Rattus norvegicus [9]): -69%
- Serum cholesterol (Rattus norvegicus [10]): -72%
- Serum HDL-cholesterol (Rattus norvegicus [11]): -46%
- Activity (Rattus norvegicus [12]): -38%
- Serum cholesterol (Rattus norvegicus [13]): -65%
- Serum triglyceride (Rattus norvegicus [14]): -3%
- Serum triglyceride (Rattus norvegicus [15]): -55%
- Serum HDL-cholesterol (Rattus norvegicus [16]): -30%
- Serum LDL-cholesterol (Rattus norvegicus [17]): -53%
- Serum LDL-cholesterol (Rattus norvegicus [18]): -68%
- Serum HDL-cholesterol (Rattus norvegicus [19]): -72%
- Serum LDL-cholesterol (Rattus norvegicus [20]): -11%
- Serum triglyceride (Rattus norvegicus [21]): -50%
- Serum HDL-cholesterol (Rattus norvegicus [22]): -7%
- Serum triglyceride (Rattus norvegicus [23]): 11%
- IC50 [24]: 0.3 µg/mL (≈ 0.328 µM)
- Serum cholesterol (Rattus norvegicus [25]): -30%
- Serum HDL-cholesterol (Rattus norvegicus [26]): -8%
- Activity (Rattus norvegicus [1]): -58%
- Serum LDL-cholesterol (Rattus norvegicus [27]): -42%
- Serum LDL-cholesterol (Rattus norvegicus [28]): -29%
- Activity (Rattus norvegicus [2]): -79%
- Serum cholesterol (Rattus norvegicus [29]): -8%
- Serum HDL-cholesterol (Rattus norvegicus [30]): -14%
- Activity (Rattus norvegicus [31]): -35%
- Serum cholesterol (Rattus norvegicus [32]): 0%
- Serum triglyceride (Rattus norvegicus [33]): 8%
- Activity (Rattus norvegicus [3]): -63%
- Serum triglyceride (Rattus norvegicus [34]): -18%
- Activity (Rattus norvegicus [35]): -43%

Compound: COC1/C=C/OC2(C)Oc3c(C)c(O)c4c(O)c(c(N5CCC(CO)CC5)c(O)c4c3C2=O)NC(=O)/C(C)=C\C=C\C(C)C(O)C(C)C(O)C(C)C(OC(C)=O)C1C (centres undefined)
- MIC (Staphylococcus aureus): < 0.1 µg/mL
- Activity (Rattus norvegicus [1]): -10%
- Activity (Rattus norvegicus [2]): -7%
- Activity (Rattus norvegicus [3]): -14%
